Test [1] in a line: Inhibition of N-terminal GST/His6-tagged human recombinant TEAD1 (209 to 424 residues)/YBD (unknown origin) incubated for 5 hrs by TR-FRET assay. The essentials:
(§1)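 His-tagged TEAD YAP-binding domain protein (100 nM), expressed in Rosetta(DE3) pLysS and purified by cobalt resin then gel filtration. Protein preincubated with inhibitor for 5 h in 50 mM HEPES pH 7.5, 200 mM NaCl, 0.1% Pluronic F-68. Then 800 nM tracer WZJ-10 and anti-6His Tb cryptate (50 ng/mL final) added; TR-FRET read at 490/520 nm. Mean ± SEM of two experiments, each in biological triplicate.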
In general terms: Time-resolved FRET reads energy transfer from a long-lived donor to a nearby acceptor.

Test [2] can be described thus: Inhibition of N-terminal His6-tagged human recombinant TEAD2 (217 to 447 residues)/ recombinant YBD (unknown origin) incubated for 5 hrs by TR-FRET assay. In outline:
as §1

Test [3] can be described thus: Inhibition of N-terminal His6-tagged human recombinant TEAD3 (216 to 434 residues)/ recombinant YBD (unknown origin) incubated for 5 hrs by TR-FRET assay. The essentials: as §1
The nature of test [4]: Inhibition of N-terminal His6-tagged human recombinant TEAD4 (209 to 427 residues)/ recombinant YBD (unknown origin) incubated for 5 hrs by TR-FRET assay. The essentials:
as §1

A short description of test [5]: Inhibition of TEAD transcriptional activity in human NCI-H226 cells assessed as luciferase activity measured for 3 days by reporter gene assay. It counts as cell-based. Particulars: NCI-H226, 72 h. The essentials:
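NCI-H226 cells transduced with a pan-TEAD response element luciferase reporter lentivirus (8 μg/mL polybrene) and puromycin-selected. Seeded at 1000 cells per well in 384-well plates and treated with inhibitor for 3 days. Luciferase read with One-Glo and normalized to CellTiter-Glo viability.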

A further test has as its system NCI-H226. As to the kind of experiment: Antiproliferative activity against human NCI-H226 cells assessed as reduction in cell viability measured for 5 days by celliter-glo assay. It counts as functional, cell-based. Conditions: NCI-H226, 120 h. In outline: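 NCI-H226 mesothelioma cells grown in RPMI1640 with 10% FBS and 1% penicillin/streptomycin, seeded at 100 cells per well in 384-well plates. Inhibitor added by digital dispenser, 5-day incubation. CellTiter-Glo luminescence read after 20 min, normalized to DMSO-treated samples. Mean ± SD of n = 3 biological independent samples.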

A short description of test [6]: Antiproliferative activity against human 94T778 cells assessed as reduction in cell viability measured for 5 days by celliter-glo assay. The test is classed as functional, cell-based. Particulars: 94T778, 120 h. The essentials:
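94T778 well-differentiated liposarcoma cells grown in RPMI1640 with 10% FBS and 1% penicillin/streptomycin. Treated with inhibitor for 5 days and viability read as CellTiter-Glo luminescence. Mean ± SD of n = 3 biological independent samples.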

Results on 23 compounds are retold here after ChEMBL document CHEMBL5380827, “Structure-Based Design of Y-Shaped Covalent TEAD Inhibitors” (J Med Chem, 2023).

For orientation: IC50 means the point on the concentration scale where inhibition reaches its midpoint.

In the case of `C=CC(=O)N1CCN(c2ncccn2)CC(OCc2ccc(C(F)(F)F)cc2)C1` (racemic), the IC50 in test [1] worked out at 80 nM; in test [2] it was 578 nM; in test [3], 429 nM; in test [4] it was 236 nM; in test [5], 522 nM.

With `C=C(F)C(=O)N1C[C@@H](n2cc(-c3cccnc3)nn2)[C@H](OCc2ccc(C(F)(F)F)cc2)C1`, the half-maximal inhibitory concentration (IC50) with NCI-H226 came out at 131 nM; in test [1], 29 nM; in test [2], 197 nM; in test [3], 31 nM; in test [4], 467 nM; in test [5] it was 86 nM. Moreover, in test [6], the IC50 was found to be 173 nM.

For the compound `C=CC(=O)N1C[C@@H](n2cccn2)[C@H](OCc2ccc(C(F)(F)F)cc2)C1` (racemic), the IC50 in the test on NCI-H226 amounted to 368 nM; in test [1], 56 nM; in test [2], 178 nM; in test [3], 36 nM; in test [4], 111 nM; in test [5] it was 131 nM. Further, in test [6], the IC50 is 258 nM.

For `C=CC(=O)N1C[C@@H](Nc2ncccn2)[C@H](OCc2ccc(C(F)(F)F)cc2)C1` (racemic), the IC50 was 16 nM with NCI-H226; 29 nM in test [1]; 9 nM in test [2]; 30 nM in test [3]; 25 nM in test [4]; 14 nM in test [5]. Moreover, the IC50 in test [6] worked out at 34 nM.

On to `C=C(C(=O)N1C[C@@H](n2cc(-c3cccnc3)nn2)[C@H](OCc2ccc(C(F)(F)F)cc2)C1)C(F)(F)F`, for which the IC50 is 42 nM in test [1]; 19 nM in test [2]; 19 nM in test [3]; above 10000 nM in test [4]; 2740 nM in test [5].

As for `C=CC(=O)N1C[C@@H](n2ncccc2=O)[C@H](OCc2ccc(C(F)(F)F)cc2)C1` (racemic), the IC50 is 150 nM in the test on NCI-H226; 42 nM in test [1]; 103 nM in test [2]; 50 nM in test [3]; 98 nM in test [4]; 90 nM in test [5]. Besides, the IC50 in test [6] amounted to 214 nM.

Turning to `C=CC(=O)N1C[C@@H](n2ccnn2)[C@H](OCc2ccc(C(F)(F)F)cc2)C1` (racemic), the IC50 in test [1] was found to be 31 nM; in test [2], 79 nM; in test [3] it was 20 nM; in test [4], 406 nM; in test [5], 153 nM.

With `C=CC(=O)N1C[C@@H](n2cc(-c3cccnc3)nn2)[C@H](OCc2ccc(C(F)(F)F)cn2)C1` (racemic), the IC50 in test [1] came out at 207 nM; in test [2], 230 nM; in test [3], 144 nM; in test [4] it was 2480 nM; in test [5], 670 nM.

As to `CC#CC(=O)N1C[C@@H](n2cc(-c3cccnc3)nn2)[C@H](OCc2ccc(C(F)(F)F)cc2)C1`, the IC50 in test [1] is 44 nM; in test [2] it was 459 nM; in test [3], 47 nM; in test [4], above 10000 nM; in test [5], 229 nM.

As for `CN(C)C/C=C/C(=O)N1C[C@@H](n2cc(-c3cccnc3)nn2)[C@H](OCc2ccc(C(F)(F)F)cc2)C1`, the IC50 was 1030 nM in test [1]; above 10000 nM in test [2]; 1640 nM in test [3]; above 10000 nM in test [4]; 1710 nM in test [5].

Consider `C=CC(=O)N1C[C@@H](Nc2ncc(F)cn2)[C@H](OCc2ccc(C(F)(F)F)cc2)C1` (racemic), for which the IC50 in the test on NCI-H226 was 28 nM; in test [1], 30 nM; in test [2], 17 nM; in test [3], 26 nM; in test [4], 21 nM; in test [5], 16 nM. Moreover, the IC50 in test [6] was 114 nM.

As for `C=CC(=O)N1C[C@@H](Cc2ccccn2)[C@H](OCc2ccc(C(F)(F)F)cc2)C1` (racemic), the IC50 came out at 186 nM in the test on NCI-H226; 33 nM in test [1]; 192 nM in test [2]; 48 nM in test [3]; 62 nM in test [4]; 58 nM in test [5]. Besides, the IC50 in test [6] was 612 nM.

`C=CC(=O)N1C[C@@H](OCc2ccc(C(F)(F)F)cc2)[C@H](c2ccc(S(C)(=O)=O)cc2)C1` (racemic): the IC50 was determined as 51 nM in test [1]; 305 nM in test [2]; 51 nM in test [3]; 83 nM in test [4]; 153 nM in test [5].

In the case of `C=CC(=O)N1C[C@@H](n2cc(-c3ccncn3)nn2)[C@H](OCc2ccc(C(F)(F)F)cc2)C1` (racemic), the IC50 stood at 40 nM in test [1]; 103 nM in test [2]; 51 nM in test [3]; 718 nM in test [4]; 206 nM in test [5].

In the case of `Cc1cccc([C@H](C)NC(=O)c2ccc3c(-c4ccc(C(F)(F)F)cc4)cccc3c2)n1`, the IC50 in test [1] worked out at 31 nM; in test [2] it was 40 nM; in test [3], 19 nM; in test [4] it was 35 nM.

For the compound `C=C(F)C(=O)N1C[C@@H](Nc2ncccn2)[C@H](OCc2ccc(C(F)(F)F)cc2)C1`, the IC50 with NCI-H226 was found to be 24 nM; in test [1] it was 47 nM; in test [2] it was 275 nM; in test [3], 32 nM; in test [4], 71 nM; in test [5], 17 nM. In test [6], the IC50 was found to be 40 nM.

On to `C=CC(=O)N1C[C@@H](n2cc(-c3cccnc3)nn2)[C@H](OCC2CCC(F)(F)CC2)C1` (racemic), for which the IC50 came to 264 nM in test [1]; 50 nM in test [2]; 68 nM in test [3]; 685 nM in test [4]; 467 nM in test [5].

Consider `C=CC(=O)N1CC[C@@H](OCc2ccc(C(F)(F)F)cc2)[C@H](Nc2ncc(F)cn2)C1` (racemic), for which the IC50 worked out at 246 nM in the test on NCI-H226; 56 nM in test [1]; 1240 nM in test [2]; 121 nM in test [3]; 427 nM in test [4]; 171 nM in test [5]. For the same compound, the IC50 in test [6] was found to be 1020 nM.

On to `C=CC(=O)N1C[C@@H](n2cc(-c3cccnc3)nn2)[C@H](OCc2cc(Cl)cc(C(F)(F)F)c2)C1` (racemic), for which the IC50 is 425 nM in test [1]; 230 nM in test [2]; 426 nM in test [3]; above 10000 nM in test [4]; 985 nM in test [5].

`C=CC(=O)N1C[C@@H](n2cc(-c3cccnc3)nn2)[C@H](OCC23CC4CC(CC(C4)C2)C3)C1` (mixture of isomers): the IC50 in test [1] is 118 nM; in test [2], 26 nM; in test [3], 38 nM; in test [4], 604 nM; in test [5] it was 1380 nM.

In the case of `C=CC(=O)N1C[C@@H](n2cc(-c3cccnc3)nn2)[C@H](OCc2ccc(C(F)(F)F)nc2)C1` (racemic), the IC50 in test [1] was 391 nM; in test [2], 911 nM; in test [3], 834 nM; in test [4], above 10000 nM; in test [5], 2210 nM.

`C=CC(=O)N1C[C@@H](n2cc(-c3cccnc3)nn2)[C@H](OCc2cc(C(F)(F)F)ccc2Cl)C1` (racemic): the IC50 in test [1] was determined as 100 nM; in test [2], 604 nM; in test [3], 215 nM; in test [4], 4430 nM; in test [5], 1720 nM.

Turning to `C=CC(=O)N1C[C@@H](n2cc(-c3cccnc3)nn2)[C@H](OCc2ccc(C(F)(F)F)cc2)C1` (racemic), the IC50 is 63 nM with NCI-H226; 37 nM in test [1]; 49 nM in test [2]; 26 nM in test [3]; 25 nM in test [4]; 106 nM in test [5]. Further, in test [6], the IC50 is 173 nM.
